# What was measured:
# Staphylococcus aureus [1] = experiment: Antimicrobial activity against hospital methicillin-resistant Staphylococcus aureus 573/11 after 18 hrs by twofold serial microdilution method; type: functional; conditions: 573/11, 18 h
# How it was run: (§1)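 Twofold serial microdilution in Mueller-Hinton broth. Compound stock was made in DMSO and diluted in sterile water. Tested range was 0.125–512 µg/mL. Final inoculum was 10^5 CFU/mL. Plates were incubated 18 h at 35 °C. MIC is the lowest concentration preventing visible growth.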
# Bacillus cereus = experiment: Antimicrobial activity against Bacillus cereus ATCC 11778 at 400 ug after 18 hrs by disc-diffusion method; type: functional; conditions: ATCC 11778, 18 h, read-out: IZ
# How it was run: (§2)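 Disc diffusion on Mueller-Hinton II agar per CLSI; 9 mm paper discs loaded with 400 µg compound from DMSO solution, dried, placed on agar; growth inhibition zone diameter read after 18 h at 35°C.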
# [2] = system: Staphylococcus epidermidis; experiment: Antimicrobial activity against hospital methicillin-resistant Staphylococcus epidermidis 76/04 after 18 hrs by twofold serial microdilution method; type: functional; conditions: 76/04, 18 h; how it was run: as §1
# Staphylococcus aureus [3] = experiment: Antimicrobial activity against hospital methicillin-resistant Staphylococcus aureus 79/05 after 18 hrs by twofold serial microdilution method; type: functional; conditions: 79/05, 18 h; how it was run: as §1
# [4] = system: Mycobacterium tuberculosis; experiment: Antimycobacterial activity against drug-sensitive Mycobacterium tuberculosis Spec. 192; type: functional
# How it was run: (§3)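 Classical test-tube successive-dilution method in Youmans' modification of Proskauer and Beck liquid medium with 10% bovine serum. Inoculum came from 14-day cultures. DMSO stock was 10 mg/mL, diluted geometrically in medium. Tubes were incubated at 37 °C. Concentrations tested were 3.1, 6.2, 12.5, 25, 50 and 100 µg/ml. MIC is the minimum concentration inhibiting growth relative to compound-free tubes.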
# [5] = Cytotoxicity against BHK cells assessed as cell viability after 48 to 96 hrs by MTT assay; type: cell-based, Mesocricetus auratus; conditions: hamster
# Staphylococcus aureus [6] = experiment: Antimicrobial activity against hospital methicillin-resistant Staphylococcus aureus 54/05 after 18 hrs by twofold serial microdilution method; type: functional; conditions: 54/05, 18 h; how it was run: as §1
# Staphylococcus aureus [7] = experiment: Antimicrobial activity against Staphylococcus aureus ATCC 25923 at 400 ug after 18 hrs by disc-diffusion method; type: functional; conditions: ATCC 25923, 18 h, read-out: IZ; how it was run: as §2
# [8] = system: Staphylococcus epidermidis; experiment: Antimicrobial activity against Staphylococcus epidermidis ATCC 35984 at 400 ug after 18 hrs by disc-diffusion method; type: functional; conditions: ATCC 35984, 18 h, read-out: IZ; how it was run: as §2
# Staphylococcus aureus [9] = experiment: Ratio of ciprofloxacin MIC to compound MIC for hospital methicillin-resistant Staphylococcus aureus 573/11 after 18 hrs by twofold serial microdilution method; type: functional
# How it was run: (§4)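 Ratio of MICs for ciprofloxacin and test agent, each from twofold serial broth microdilution in Mueller-Hinton broth following CLSI guidelines. DMSO stock was diluted in sterile water to 0.125–512 µg/mL, with a final inoculum of 10^5 CFU/mL.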
# Staphylococcus aureus [10] = experiment: Antimicrobial activity against hospital methicillin-resistant Staphylococcus aureus 81/05 after 18 hrs by twofold serial microdilution method; type: functional; conditions: 81/05, 18 h; how it was run: as §1
# [11] = system: Staphylococcus epidermidis; experiment: Antimicrobial activity against Staphylococcus epidermidis ATCC 12228 after 18 hrs by twofold serial microdilution method; type: functional; conditions: ATCC 12228, 18 h
# Human alphaherpesvirus 1 = experiment: Antiviral activity against Human herpesvirus 1 KOS ATCC VR-1493 infected in African green monkey Vero 76 cells assessed as reduction of virus-plaque formation after 3 days by crystal violet staining; type: functional, organism-based; conditions: Human alphaherpesvirus 1, KOS ATCC VR1493, Vero, 72 h
# How it was run: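 Plaque reduction: Vero-76 at 2x10^5 cells/well grown to confluent monolayers, infected 2 h at 50–100 PFU/well; after removing unadsorbed virus, overlay of D-MEM, 1% inactivated FBS, 0.75% methylcellulose with or without serial compound dilutions; 3 days at 37°C, fixed and stained with crystal violet in 50% ethanol, plaques counted; EC50 by linear regression.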
# Staphylococcus aureus [12] = experiment: Antimicrobial activity against Staphylococcus aureus ATCC 29213 at 400 ug after 18 hrs by disc-diffusion method; type: functional; conditions: ATCC 29213, 18 h, read-out: IZ; how it was run: as §2
# Micrococcus luteus [13] = experiment: Antimicrobial activity against Micrococcus luteus ATCC 9341 at 400 ug after 18 hrs by disc-diffusion method; type: functional; conditions: ATCC 9341, 18 h, read-out: IZ; how it was run: as §2
# [14] = system: Staphylococcus epidermidis; experiment: Ratio of ciprofloxacin MIC to compound MIC for hospital methicillin-resistant Staphylococcus epidermidis 31/04 after 18 hrs by twofold serial microdilution method; type: functional; how it was run: as §4
# Micrococcus luteus [15] = experiment: Antimicrobial activity against Micrococcus luteus ATCC 10240 at 400 ug after 18 hrs by disc-diffusion method; type: functional; conditions: ATCC 10240, 18 h, read-out: IZ; how it was run: as §2
# [16] = system: Staphylococcus epidermidis; experiment: Antimicrobial activity against Staphylococcus epidermidis ATCC 12228 at 400 ug after 18 hrs by disc-diffusion method; type: functional; conditions: ATCC 12228, 18 h, read-out: IZ; how it was run: as §2
# Staphylococcus aureus [17] = experiment: Antimicrobial activity against hospital methicillin-resistant Staphylococcus aureus 53/05 after 18 hrs by twofold serial microdilution method; type: functional; conditions: 53/05, 18 h; how it was run: as §1
# Staphylococcus aureus [18] = experiment: Antimicrobial activity against hospital methicillin-resistant Staphylococcus aureus 80/05 after 18 hrs by twofold serial microdilution method; type: functional; conditions: 80/05, 18 h; how it was run: as §1
# [19] = system: Staphylococcus epidermidis; experiment: Antimicrobial activity against Staphylococcus epidermidis ATCC 35984 after 18 hrs by twofold serial microdilution method; type: functional; conditions: ATCC 35984, 18 h
# [20] = system: Staphylococcus epidermidis; experiment: Antimicrobial activity against hospital methicillin-resistant Staphylococcus epidermidis 63/04 after 18 hrs by twofold serial microdilution method; type: functional; conditions: 63/04, 18 h; how it was run: as §1
# Staphylococcus aureus [21] = experiment: Ratio of ciprofloxacin MIC to compound MIC for hospital methicillin-resistant Staphylococcus aureus 53/05 after 18 hrs by twofold serial microdilution method; type: functional; how it was run: as §4
# [22] = system: Staphylococcus epidermidis; experiment: Antimicrobial activity against hospital methicillin-resistant Staphylococcus epidermidis 16/04 after 18 hrs by twofold serial microdilution method; type: functional; conditions: 16/04, 18 h; how it was run: as §1
# [23] = system: Staphylococcus epidermidis; experiment: Antimicrobial activity against hospital methicillin-resistant Staphylococcus epidermidis 24/04 after 18 hrs by twofold serial microdilution method; type: functional; conditions: 24/04, 18 h; how it was run: as §1
# [24] = system: Human immunodeficiency virus 1; experiment: Antiviral activity against HIV1 3B infected in human MT4 cells assessed as protection against virus-induced cytopathogenicity by MTT assay; type: functional, organism-based; conditions: Human immunodeficiency virus 1, 3B
# Enterococcus hirae = experiment: Antimicrobial activity against Enterococcus hirae ATCC 10541 at 400 ug after 18 hrs by disc-diffusion method; type: functional; conditions: ATCC 10541, 18 h, read-out: IZ; how it was run: as §2
# [25] = system: Mycobacterium tuberculosis; experiment: Antimycobacterial activity against Mycobacterium tuberculosis H37Rv ATCC 25618; type: functional; how it was run: as §3
# Staphylococcus aureus [26] = experiment: Ratio of ciprofloxacin MIC to compound MIC for hospital methicillin-resistant Staphylococcus aureus 79/05 after 18 hrs by twofold serial microdilution method; type: functional; how it was run: as §4
# Poliovirus 1 = experiment: Antiviral activity against Poliovirus type 1 ATCC VR-1562 infected in African green monkey Vero 76 cells assessed as reduction of virus-plaque formation after 2 days by crystal violet staining; type: functional, organism-based; conditions: Enterovirus C, ATCC VR-1562, Vero, 48 h
# [27] = system: Staphylococcus epidermidis; experiment: Antimicrobial activity against hospital methicillin-resistant Staphylococcus epidermidis 151/04 after 18 hrs by twofold serial microdilution method; type: functional; conditions: 151/04, 18 h; how it was run: as §1
# [28] = Cytotoxicity against African green monkey Vero 76 cells assessed as cell viability after 48 to 96 hrs by crystal violet staining; type: cell-based; conditions: chlorocebus sabaeus
# [29] = system: Staphylococcus epidermidis; experiment: Antimicrobial activity against hospital methicillin-resistant Staphylococcus epidermidis 62/04 after 18 hrs by twofold serial microdilution method; type: functional; conditions: 62/04, 18 h; how it was run: as §1
SMILES,MIC (Staphylococcus aureus [1]) [µg/mL],zone of inhibition at 400 µg/disc (Bacillus cereus) [mm],MIC [2] [µg/mL],MIC (Staphylococcus aureus [3]) [µg/mL],MIC [4] [µg/mL],CC50 [5] [µM],MIC (Staphylococcus aureus [6]) [µg/mL],zone of inhibition at 400 µg/disc (Staphylococcus aureus [7]) [mm],zone of inhibition at 400 µg/disc [8] [mm],Ratio (Staphylococcus aureus [9]),MIC (Staphylococcus aureus [10]) [µg/mL],MIC [11] [µg/mL],EC50 (Human alphaherpesvirus 1) [µM],zone of inhibition at 400 µg/disc (Staphylococcus aureus [12]) [mm],zone of inhibition at 400 µg/disc (Micrococcus luteus [13]) [mm],Ratio [14],zone of inhibition at 400 µg/disc (Micrococcus luteus [15]) [mm],zone of inhibition at 400 µg/disc [16] [mm],MIC (Staphylococcus aureus [17]) [µg/mL],MIC (Staphylococcus aureus [18]) [µg/mL],also measured
FC(F)(F)c1cccc(NC(=S)Nc2cccc(Br)c2)c1,0.25,24,1,0.5,> 100,10,0.5,28,27,128,1,2,> 14,29,33,128,30,29,1,0.5,MIC [19]: 2 µg/mL; MIC [20]: 1 µg/mL; Ratio (Staphylococcus aureus [21]): 128; MIC [22]: 2 µg/mL; MIC [23]: 4 µg/mL; EC50 [24]: > 9.2 µM; zone of inhibition at 400 µg/disc (Enterococcus hirae): 13 mm; MIC [25]: 100 µg/mL; Ratio (Staphylococcus aureus [26]): 128; EC50 (Poliovirus 1): > 14 µM; MIC [27]: 2 µg/mL; CC50 [28]: 14 µM; MIC [29]: 1 µg/mL
Fc1cccc(NC(=S)Nc2cccc(C(F)(F)F)c2)c1,8,18,16,8,> 100,9.4,8,22,19,128,8,8,> 20,21,23,128,21,19,4,8,MIC [19]: 8 µg/mL; MIC [20]: 16 µg/mL; Ratio (Staphylococcus aureus [21]): 128; MIC [22]: 8 µg/mL; MIC [23]: 8 µg/mL; EC50 [24]: > 20 µM; zone of inhibition at 400 µg/disc (Enterococcus hirae): 25 mm; MIC [25]: 25 µg/mL; Ratio (Staphylococcus aureus [26]): 128; EC50 (Poliovirus 1): > 20 µM; MIC [27]: 16 µg/mL; CC50 [28]: 20 µM; MIC [29]: 8 µg/mL

# From ChEMBL document CHEMBL3616436, “Synthesis, cytotoxicity and antimicrobial activity of thiourea derivatives incorporating 3-(trifluoromethyl)phenyl moiety” (Eur J Med Chem, 2015)
